Measured values of several laboratories.
Lines come from different studies, so protocols differ.
Cell line: MDA-MB-468
Read-out: cell growth or viability

With COc1ccc(Br)cc1/C=C/C(=O)c1ccc(NC(C)=O)cc1 the IC50 was 2.4 µM (MTT; 48 h).
For c1ccc2c(c1)Cc1c(Cc3csc4ccccc34)ccc3cccc-2c13, the IC50 was 157 µM (MTT).
O=[N+]([O-])c1ccc(S(=O)(=O)NN=Cc2cn(CCN3CCOCC3)c3ccccc23)cc1 has an IC50 of 37.1 µM (MTT; 48 h).
With CCN1CCN(Cc2ccc(Nc3ncc(F)c(-c4cc(F)c5nc(C)n(C(C)C)c5c4)n3)nc2)CC1 the IC50 was 0.711 µM (CCK-8).
For CN(N=O)c1ccc(C=Cc2ccnc3ccccc23)cc1, the IC50 was 3.5 µM (MTT).
The IC50 of O=S(=O)(Cc1ccccc1)NN=Cc1cn(CCN2CCOCC2)c2ccccc12 is reported as 50.6 µM (MTT; 48 h).
The IC50 of CCc1ccc(N2NC(=O)/C(=C/c3ccc(-c4ccc(S(=O)(=O)Nc5nccs5)cc4)o3)C2=O)cc1 is reported as 44 µM (MTT; 48 h).
The IC50 of COc1cc2cc(OC)c3cc4c(cc3c2c(OC)c1OC)OCO4 is reported as 21 µM (MTT).
CC(C)(C)c1ccc(S(=O)(=O)NN=Cc2cn(CCN3CCOCC3)c3ccccc23)cc1 gave an IC50 of 29.6 µM (MTT; 48 h).
With N=C(N)c1ccc(-c2ccc(-c3ccccc3)o2)cc1 the IC50 was 0.66 µM (MTT).
COc1cccc2c1C(=O)c1c(O)c3c(c(O)c1C2=O)C[C@@](O)(C(=O)CO)C[C@@H]3O[C@H]1C[C@H](N)[C@H](O)[C@H](C)O1 has an IC50 of 0.08 µM (MTT; 48 h).
The IC50 of CC1=CC(=C(c2ccc(N)c(C)c2)c2ccc(N)c(C)c2)C=CC1=N is reported as 3.1 µM (MTT).
For COc1ccc(/C=C/C(=O)c2cc(Br)ccc(=O)c2O)cc1, the IC50 was 6.6 µM (MTT; 72 h).
With Oc1ccc(/C=C/c2cc(O)cc3c2C(c2cc(O)cc(O)c2)C(c2ccc(O)c(O)c2)O3)cc1 (centres unmarked) the IC50 was 18 µM (MTT).
For CC(=O)Nc1nc(C)c(-c2csc(Nc3ccccc3)n2)s1, the IC50 was 12.1 µM (MTT; 48 h).
For COc1ccc(S(=O)(=O)NN=Cc2cn(CCN3CCOCC3)c3ccccc23)cc1, the IC50 was 43.3 µM (MTT; 48 h).
COc1cc(/C=C2\SC(=O)NC2=O)ccc1OCc1ccc(Cl)cc1Cl gave an IC50 of 32.5 µM (MTT; 48 h).
For O=S(=O)(NN=Cc1cn(CCN2CCOCC2)c2ccccc12)c1cccc2ncccc12, the IC50 was 32.2 µM (MTT; 48 h).
COc1cccc2c1C(=O)c1c(O)c3c(c(O)c1C2=O)C[C@@](O)(C(=O)CO)C[C@@H]3O[C@H]1C[C@H](N)[C@H](O)[C@H](C)O1 has an IC50 of 0.1 µM (resazurin; 72 h).
O=C(CSc1nc2ccc(N=Cc3ccc(Sc4nnnn4-c4ccccc4)o3)cc2s1)N1CCOCC1 gave an IC50 of 26.9 µM (MTT; 48 h).
